Measurements taken from publication PMC7797077 (Nucleic Acids Research, 2020).
Each block holds one molecule with its values, some of them ahead of it. Where no end group is shown, it is not given here. The star is where a group is joined. Bz = O=C(c1ccccc1)*

What was measured:
[1] = tested on: nuclear Kbz in HEK 293T and HCT116 cells; experiment: Immunofluorescence staining of Kbz after NaBz treatment; type: cell-based, human; conditions: 10 mM NaBz, 24 h
In short: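 Cells were fixed in 4% formaldehyde for 20 min at RT, permeabilized on ice with 0.5% Triton X-100 for 10 min, and blocked in 3% BSA for 1 h. Anti-pan Kbz (1:500) was applied overnight at 4°C, then Alexa Fluor 594 anti-mouse (1:1000) for 1 h. Mounted with DAPI; confocal imaging.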

[2] = tested on: histone Kbz and Kac in mouse intestinal epithelial cells; experiment: NaBz water feeding in mice, western blot of histone Kbz and Kac; type: in vivo, C57BL/6N mice; conditions: ten days of NaBz water feeding at 10, 20 and 50 mM
In short: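 SPF-housed mice drank NaBz water for 10 days. Intestinal tissue was shaken at 200 rpm, 37°C, 20 min in HBSS (no Ca²⁺/Mg²⁺) with 10 mM HEPES, 5 mM EDTA, 1 mM DTT and 3% FBS. Released epithelial cells were pelleted at 1500 rpm, 4°C. Total histones were kit-extracted and BCA-quantified, then run on SDS-PAGE and PVDF. Primary antibodies overnight at 4°C; HRP secondary 1:5,000; ECL. Histone H4 served as loading control; duplicate mice.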

[3] = tested on: histone Kbz in HEK 293T, HeLa, HCT116 and HepG2 cells; experiment: Western blot of core histone Kbz levels after NaBz treatment; type: cell-based, human; conditions: 24-h treatment with NaBz at various concentrations
[4] = molecular target: YEATS2 YEATS domain (201-332) S230F (human) (UniProt Q9ULM3); experiment: ITC
[5] = molecular target: YEATS2 YEATS domain (201-332) (human) (UniProt Q9ULM3); experiment: ITC
[6] = molecular target: AF9 YEATS domain (2-138) (human) (UniProt P42568); experiment: ITC
[7] = molecular target: T1, AF9 YEATS domain (2-138) F28S (human, UniProt P42568 2-138, F28S); experiment: ITC
T1 sequence (looked up): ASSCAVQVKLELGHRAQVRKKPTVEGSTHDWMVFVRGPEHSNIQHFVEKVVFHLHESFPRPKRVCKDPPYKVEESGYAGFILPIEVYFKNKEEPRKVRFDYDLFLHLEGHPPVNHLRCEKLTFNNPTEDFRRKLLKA

YEATS2 YEATS domain (201-332) (human), sequence (Q9ULM3 201-332): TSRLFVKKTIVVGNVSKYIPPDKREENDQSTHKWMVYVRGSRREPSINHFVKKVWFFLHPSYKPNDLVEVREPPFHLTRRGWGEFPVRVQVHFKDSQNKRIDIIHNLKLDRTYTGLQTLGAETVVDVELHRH
YEATS2 YEATS domain (201-332) S230F (human), sequence (Q9ULM3 201-332 S230F): as the sequence (Q9ULM3 201-332) above, with S30F counted along it

Kd [6]: 5.97 µM
Molecule: histone H3_(2-16)K9bz peptide (from UniProt P68431 3-17)

fold binding enhancement over WT AF9 YEATS [7]: ~1.6 fold
B1: histone H3_(2-16)K9bz peptide (peptide, UniProt P68431 3-17, looked up)
peptide: RTKQTARK(Bz)STGGKAP

Second part, the molecule before the results:

Molecule: O=C([O-])c1ccccc1.[Na+] [NaBz, Sodium benzoate]
nuclear Kbz signals (immunofluorescence) [1]: lightened up
pan Kac level of histone in mouse intestinal epithelial cells [2]: not stimulated
histone Kbz signal in mouse intestinal epithelial cells ([2]; two mice per concentration): clearly boosted
signals of histone Kbz (pan Kbz western blot) [3]: upregulated in a dose-dependent manner

Molecule: histone H3_(15-39)K27bz peptide (from UniProt P68431 16-40)
dH [4]: -6.8 kcal/mol
Kd [5]: 21.6 µM
